We go through five compounds from ChEMBL document CHEMBL3286128 (J Med Chem, 2014).

Data set [1] has as its target T1, Human immunodeficiency virus type 1 integrase (Human immunodeficiency virus 1, UniProt Q7ZJM1).
In data set [2] the target is T1, Human immunodeficiency virus type 1 integrase. Description: Inhibition of strand transfer activity of HIV-1 integrase using [gamma-32P]-labeled DNA as substrate. The method in brief: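 Gel-based assay with radiolabelled oligonucleotide substrate and Mg2+ cofactor, measuring strand transfer by recombinant HIV-1 integrase. IC50 determined.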
Data set [3] deals with Human immunodeficiency virus 1. The data set is described as follows: Antiviral activity against HIV-1 harboring wild type integrase infected in human HOS cells pretreated with compound for 3 hrs by single-round HIV-1 infectivity assay. In kind it is functional, organism-based. The conditions noted are these: Human immunodeficiency virus 1, HOS.
The subject of data set [4] is Human immunodeficiency virus 1. Description: Antiviral activity against raltegravir-resistant HIV-1 harboring integrase Y143R mutant infected in human HOS cells pretreated with compound for 3 hrs by single-round HIV-1 infectivity assay. The data set is classed as functional, organism-based. The settings on record: Human immunodeficiency virus 1, HOS.
The subject of data set [5] is Human immunodeficiency virus 1. The data set is described as follows: Antiviral activity against raltegravir-resistant HIV-1 harboring integrase N155H mutant infected in human HOS cells pretreated with compound for 3 hrs by single-round HIV-1 infectivity assay. In kind it is functional, organism-based. The settings on record: Human immunodeficiency virus 1, HOS.
For data set [6], the system named is Human immunodeficiency virus 1. The data set is described as follows: Antiviral activity against raltegravir-resistant HIV-1 harboring integrase G140S/Q148H double mutant infected in human HOS cells pretreated with compound for 3 hrs by single-round HIV-1 infectivity assay. The conditions noted are these: Human immunodeficiency virus 1, HOS. In kind it is functional, organism-based.

Data set [7] has as its system Human immunodeficiency virus 1. The data set is described as follows: Ratio of EC50 for raltegravir-resistant HIV-1 harboring integrase Y143R mutant infected in human HOS cells to EC50 for HIV-1 harboring integrase wild type integrase infected in human HOS cells. The data set is classed as functional.
In data set [8] the test system is Human immunodeficiency virus 1. Description: Ratio of EC50 for raltegravir-resistant HIV-1 harboring integrase N155H mutant infected in human HOS cells to EC50 for HIV-1 harboring integrase wild type integrase infected in human HOS cells. In kind it is functional.
The test system of data set [9] is Human immunodeficiency virus 1. The data set is described as follows: Ratio of EC50 for raltegravir-resistant HIV-1 harboring integrase G140S/Q148H double mutant infected in human HOS cells to EC50 for HIV-1 harboring integrase wild type integrase infected in human HOS cells. In kind it is functional.
Data set [10] relates to Human immunodeficiency virus 1. Description: Antiviral activity against INSTI-resistant HIV-1 harboring integrase R263K mutant infected in human HOS cells pretreated with compound for 3 hrs by single-round HIV-1 infectivity assay. The data set is classed as functional, organism-based. The conditions noted are these: Human immunodeficiency virus 1, HOS. The method in brief: (§1)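 VSV-g-pseudotyped single-round HIV-1 luciferase vector (WT or mutant IN) made in 293T cells by calcium phosphate transfection, supernatant harvested at 48 h. HOS cells were seeded the day before, then pretreated with compound, 11 serial dilutions from 10 μM to 0.0005 μM, at 37 °C for 3 h. Virus was added and cells kept 48 h at 37 °C. Luciferase was read and normalised to infectivity without compound.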

Data set [11] deals with Human immunodeficiency virus 1. Description: Antiviral activity against INSTI-resistant HIV-1 harboring integrase G118R mutant infected in human HOS cells pretreated with compound for 3 hrs by single-round HIV-1 infectivity assay. The data set is classed as functional, organism-based. The settings on record: Human immunodeficiency virus 1, HOS. Summed up:
as §1

Data set [12] concerns Human immunodeficiency virus 1. Description: Ratio of EC50 for INSTI-resistant HIV-1 harboring integrase R263K mutant infected in human HOS cells to EC50 for HIV-1 harboring integrase wild type integrase infected in human HOS cells. In kind it is functional.
The test system of data set [13] is Human immunodeficiency virus 1. Description: Ratio of EC50 for INSTI-resistant HIV-1 harboring integrase G118R mutant infected in human HOS cells to EC50 for HIV-1 harboring integrase wild type integrase infected in human HOS cells. In kind it is functional.
In a further data set the test system is HOS. Description: Cytotoxicity against human HOS cells assessed as ATP level by luciferase reporter assay. The data set is classed as cell-based. The method in brief: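 HOS cells were exposed to compound and viability was read as ATP level by luciferase reporter. […] SI is CC50 divided by WT-vector EC50.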
Data set [14] can be described thus: Selectivity index, ratio of CC50 for human HOS cells to EC50 for HIV-1 harboring wild type integrase infected in human HOS cells. In kind it is toxicity, cell-based. The settings on record: read-out: Ratio CC50/EC50. The method in brief:
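HOS cells were exposed to compound and viability was read as ATP level by luciferase reporter. SI is CC50 divided by WT-vector EC50.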

The nature of data set [15]: Retention time of the compound by HPLC analysis. The data set is classed as physicochemical. The method in brief: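 Preparative HPLC run as a linear gradient of solvent B over 30 min, starting at 30% B and ending at 70% or 80% B depending on the compound. Retention time was taken at elution.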
Data set [16] has as its system Human immunodeficiency virus 1. The data set is described as follows: Antiviral activity against HIV-1 harboring wild type integrase infected in human HOS cells pretreated with compound for 3 hrs by single-round HIV-1 infectivity assay in presence of 5% fetal bovine serum. The data set is classed as functional, organism-based. The settings on record: Human immunodeficiency virus 1, HOS. Summed up:
as §1

Data set [17] has as its system Human immunodeficiency virus 1. The data set is described as follows: Antiviral activity against HIV-1 harboring wild type integrase infected in human HOS cells pretreated with compound for 3 hrs by single-round HIV-1 infectivity assay in presence of 10% fetal bovine serum. The data set is classed as functional, organism-based. The conditions noted are these: Human immunodeficiency virus 1, HOS. Summed up:
as §1

Data set [18] relates to Human immunodeficiency virus 1. The data set is described as follows: Antiviral activity against HIV-1 harboring wild type integrase infected in human HOS cells pretreated with compound for 3 hrs by single-round HIV-1 infectivity assay in presence of 15% fetal bovine serum. In kind it is functional, organism-based. The settings on record: Human immunodeficiency virus 1, HOS. The method in brief:
as §1

Data set [19] deals with Human immunodeficiency virus type 1 reverse transcriptase (Human immunodeficiency virus 1) (UniProt Q72547). The data set is described as follows: Inhibition of HIV-1 DNA-dependent DNA polymerase activity of reverse transcriptase after 60 mins by agarose gel electrophoresis.
For data set [20] the target is unchanged. The data set is described as follows: Inhibition of HIV-1 RNase H activity of reverse transcriptase assessed as full length RNA level at 10 uM by agarose gel electrophoresis.
Data set [21] has the same target. The data set is described as follows: Inhibition of HIV-1 reverse transcriptase RNase H activity-mediated -8 cleavage assessed as retention of -17 cleavage after 10 to 15 mins by agarose gel electrophoresis.
Data set [22] shares this target. Description: Inhibition of HIV-1 reverse transcriptase RNase H activity-mediated -8 cleavage assessed as retention of -17 cleavage at 10 uM by agarose gel electrophoresis.

Active and inactive are the calls of the source. The rule behind the calls is not given here. Bounds are passed on as bounds.

T1 sequence (Q7ZJM1 whole entry): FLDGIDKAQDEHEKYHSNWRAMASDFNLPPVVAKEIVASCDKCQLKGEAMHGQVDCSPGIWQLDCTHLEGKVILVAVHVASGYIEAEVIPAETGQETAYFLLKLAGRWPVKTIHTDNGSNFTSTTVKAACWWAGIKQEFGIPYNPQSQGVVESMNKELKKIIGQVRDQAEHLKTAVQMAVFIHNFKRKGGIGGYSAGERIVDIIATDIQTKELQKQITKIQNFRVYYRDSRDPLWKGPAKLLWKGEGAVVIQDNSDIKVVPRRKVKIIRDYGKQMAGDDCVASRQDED

For orientation: IC50 means the concentration at which inhibition is half-maximal. Read a low IC50 as greater potency in that assay. One may read the EC50 as the concentration that produces a half-maximal response. By CC50 is commonly meant the concentration that lowers cell viability or growth by half. With `O=C(NCc1ccc(F)cc1F)c1c(NCCO)c2cccnc2n(O)c1=O`, the IC50 worked out at 0.55 µM in data set [1] and 0.01 µM in [2]. Also, the EC50 is 0.0052 µM in data set [3]; 0.0046 µM in data set [4]; 0.025 µM in [5]; 0.043 µM in data set [6]; 0.026 µM in data set [10]; 0.027 µM in data set [11]. Moreover, the “Ratio EC50” value in data set [7] came out at 0.88; in [8], 5; in data set [9], 8; in data set [12], 5; in [13], 5. The CC50 with HOS came to 24 µM. Moreover, the selectivity ratio in data set [14] amounted to 4620. In addition, the Retention_time in [15] came out at 21.6 min.
Regarding `C[C@@H]1CCO[C@H]2Cn3cc(C(=O)NCc4ccc(F)cc4F)c(=O)c(O)c3C(=O)N12` [DOLUTEGRAVIR], the half-maximal effective concentration (EC50) was found to be 0.0016 µM in data set [3]; 0.0043 µM in [4]; 0.0036 µM in data set [5]; 0.0058 µM in data set [6]; 0.011 µM in data set [10]; 0.013 µM in [11].
Regarding `COC(=O)CNc1c(C(=O)NCc2ccc(F)cc2F)c(=O)n(O)c2ncccc12`, the concentration for half-maximal inhibition (IC50) in data set [1] was 0.71 µM; in [2] it was 0.021 µM. Further, the EC50 is 0.0038 µM in [3]; 0.0046 µM in data set [4]; 0.019 µM in data set [5]; 0.036 µM in data set [6]; 0.026 µM in data set [10]; 0.041 µM in data set [11]. Moreover, the values for the EC50 in data set [16], in data set [17] and in [18] were 0.0038 µM, 0.003 µM and 0.003 µM, respectively. Further, the “Ratio EC50” value in [7] came to 1; in [8] it was 5; in data set [9] it was 9; in data set [12], 7; in data set [13], 11. In addition, the half-maximal cytotoxic concentration (CC50) with HOS was greater than 250 µM. Further, the selectivity ratio in data set [14] was greater than 65800. Moreover, the inhibition result in data set [19] and in data set [21] was “Active” throughout. Further, the inhibition entry in data set [20] is “inactive”. For the same compound, the Retention_time in [15] came to 28.4 min.
On to `CC(=O)OCCNc1c(C(=O)NCc2ccc(F)cc2F)c(=O)n(O)c2ncccc12`, for which the IC50 in data set [1] was 5.3 µM; in data set [2] it was 0.027 µM. Further, the EC50 was 0.0045 µM in data set [3]; 0.0048 µM in data set [4]; 0.0031 µM in data set [5]; 0.035 µM in data set [6]; 0.016 µM in [10]; 0.044 µM in [11]. Further, the EC50 in [16], in data set [17] and in data set [18] was 0.0045 µM each time. Moreover, the “Ratio EC50” value in data set [7] is on record as 1; in [8], 0.69; in data set [9], 8; in data set [12], 4; in [13] it was 10. Moreover, in the data set on HOS, the half-maximal cytotoxic concentration (CC50) was greater than 250 µM. The selectivity ratio in data set [14] is greater than 55600. Moreover, the inhibition entry in data set [19] and in data set [22] was “Active” in each case. Also, the Retention_time in [15] was determined as 23.6 min.
Turning to `Nc1c(C(=O)NCc2ccc(F)cc2F)c(=O)n(O)c2ncccc12`, the concentration for a half-maximal effect (EC50) in data set [3] came to 0.0011 µM; in data set [10], 0.0064 µM; in data set [11], 0.016 µM; in data set [16], 0.0011 µM; in [17] it was 0.0011 µM; in data set [18], 0.0011 µM. In addition, the CC50 with HOS was greater than 250 µM. Moreover, the inhibition entry in data set [19] and in data set [22] was “Active” throughout. The same compound displayed a Retention_time in data set [15] of 19.5 min.
